The source of these data is ChEMBL document CHEMBL1121883, “1-(Naphthylalkyl)-1H-imidazole derivatives, a new class of anticonvulsant agents” (J Med Chem, 1981).

The subject of data set [1] is Mus musculus. Briefly: Compound was evaluated for anticonvulsant activity by maximal electroshock assay(MES) in mice after ip administration; 14-33. The data set is classed as functional. In short, it runs like this: (§1)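 Male Hilltop ICR-derived mice (19-30 g), groups of 8-10, dosed ip with compound or aqueous vehicle. After 15 min pretreatment, a transcorneal 60-Hz, 50 mA shock was given for 0.2 s. Just before the shock, each mouse was tested on a horizontal wire (10 s). Quantal data were analysed by Litchfield-Wilcoxon to give ED50 with 95% confidence limits.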
(In general: The maximal electroshock test induces tonic seizures with an electrical stimulus.)

Data set [2] relates to Mus musculus. Nature of the data set: Dose of compound causing a neurological deficit in 50% of mice after ip administration; 32-90. The data set is classed as functional. In short, it runs like this: (§2)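 Traction test in male Hilltop ICR-derived mice (19-30 g, groups of 8-10) just before electroshock, 15 min after ip or 30 min after oral dosing. Mice placed on a 16-gauge, 65-cm copper wire 40 cm above the table; deficit scored as failure to stay on for 10 s. ND50 with 95% limits by Litchfield-Wilcoxon.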

Data set [3] has as its system Mus musculus. Nature of the data set: Protective index is defined as ND50 (i.p.) divided by MES ED50(i.p.). The format is functional. The essentials:
(§3)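 Ratio of ND50 from the wire traction test to MES ED50, both measured by the same route (ip or oral) in the same animals. Quantal dose-response data for each were evaluated by Litchfield-Wilcoxon.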

The subject of data set [4] is Mus musculus. Briefly: Dose of compound causing a neurological deficit in 50% of mice after ip administration; 57-91. The format is functional. In short, it runs like this: as §2
Data set [5] concerns Mus musculus. Nature of the data set: Compound was evaluated for anticonvulsant activity by maximal electroshock assay(MES) in mice after ip administration; 18-48. The format is functional. The essentials:
as §1

Data set [6] concerns Mus musculus. Briefly: Compound was evaluated for anticonvulsant activity by maximal electroshock assay(MES) in mice after ip administration; 22-80. The format is functional. In short, it runs like this:
as §1

Data set [7] has as its system Mus musculus. Briefly: Dose causing a neurological deficit in 50% of mice after ip administration. The format is functional. In short, it runs like this: as §2
Data set [8] is described as follows: (§4) Lethal dose was measured in mice after ip administration. Particulars: mouse, in vivo. The format is toxicity, organism-based. The essentials:
(§5)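 Male Simonsen ICR-derived mice (16-24 g), groups of three, given compound ip in increasing doses within a behavioral screen. Deaths counted on day 5, and LD50 estimated from 5-day survival. Quantal data analysed by the Litchfield-Wilcoxon method.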

The test system of data set [9] is Mus musculus. Briefly: Dose of compound causing a neurological deficit in 50% of mice after ip administration. The data set is classed as functional. In short, it runs like this: as §2
The subject of data set [10] is Mus musculus. Nature of the data set: Compound was evaluated for anticonvulsant activity by maximal electroshock assay(MES) in mice after ip administration. The data set is classed as functional. The essentials: as §1
The subject of data set [11] is Rattus norvegicus. Briefly: Compound was evaluated for anticonvulsant activity by maximal electroshock assay(MES) in rat after ip administration; 3.8-8.4. The format is functional.
The test system of data set [12] is Mus musculus. Briefly: Protective index defined as ND50 (p.o.) divided by MES ED50(op). The data set is classed as functional. In short, it runs like this:
as §3

Data set [13] has as its system Rattus norvegicus. Briefly: Dose of compound causing a neurological deficit in 50% of rat after ip administration. The data set is classed as functional. The essentials: (§6)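 Rats (Simonsen Sprague-Dawley-derived, 80-110 g, groups of 8-10) placed on a suspended 16-gauge, 65-cm copper wire just before electroshock. Deficit scored as inability to remain for 8 s. Pretreatment was 15 min ip or 30 min oral. Quantal data analysed by Litchfield-Wilcoxon to give ND50 with 95% limits.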

Data set [14] deals with Mus musculus. Briefly: Dose of compound causing a neurological deficit in 50% of mice after po administration. The data set is classed as functional. In short, it runs like this:
as §2

Data set [15] has as its system Mus musculus. Briefly: Compound was evaluated for anticonvulsant activity by maximal electroshock assay(MES) in mice after ip administration; 8-13. The format is functional. In short, it runs like this:
as §1

Data set [16] deals with Mus musculus. Briefly: Compound was evaluated for anticonvulsant activity by maximal electroshock assay(MES) in mice after po administration; 15-26. The format is functional. The essentials:
(§7)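 Male Hilltop ICR-derived mice (19-30 g), groups of 8-10, given compound or aqueous vehicle orally. The transcorneal 60-Hz shock (50 mA, 0.2 s) followed a 30 min pretreatment and a wire-hang neurological check (10 s). ED50 and 95% confidence limits were obtained from quantal data by the Litchfield-Wilcoxon method.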

Data set [17] deals with Rattus norvegicus. Briefly: Compound was evaluated for anticonvulsant activity by maximal electroshock assay(MES) in rat after po administration; 15-36. The data set is classed as functional. The essentials: (§8)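 Male Simonsen Sprague-Dawley-derived rats, 80-110 g, groups of 8-10, dosed with compound or aqueous vehicle; pretreatment 15 min after ip or 30 min after oral dosing. Transcorneal electroshock, 150 mA, 60 Hz, 0.2 s, given after the wire test. ED50 with 95% confidence limits from quantal data by Litchfield-Wilcoxon.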

Data set [18] relates to Mus musculus. Nature of the data set: Dose of compound causing a neurological deficit in 50% of mice after ip administration; 41-246. The data set is classed as functional. The essentials: as §2
Data set [19] has as its system Rattus norvegicus. Briefly: Dose of compound causing a neurological deficit in 50% of rat after po administration. The data set is classed as functional. In short, it runs like this: as §6
The test system of data set [20] is Mus musculus. Nature of the data set: Anticonvulsant activity in mouse maximal electroshock assay following i.p. administration. The format is functional. Particulars: ip. The essentials:
as §1

For data set [21], the system named is Mus musculus. Briefly: Compound was evaluated for anticonvulsant activity by maximal electroshock assay(MES) in mice after po administration. The format is functional. The essentials: as §7
The test system of data set [22] is Mus musculus. Nature of the data set: Dose causing a neurological deficit in 50% of mice following p.o. administration. The format is functional. In short, it runs like this: as §2
Data set [23] relates to Rattus norvegicus. Nature of the data set: Compound was evaluated for anticonvulsant activity by maximal electroshock assay(MES) in rat after po administration.
In data set [24] the test system is Rattus norvegicus. Briefly: Dose of compound causing a neurological deficit in 50% of rat after po administration.
Data set [25] has as its system Mus musculus. Nature of the data set: Compound was evaluated for anticonvulsant activity by maximal electroshock assay(MES) in mice after ip administration; 11-18. The format is functional. In short, it runs like this: as §1
Data set [26] concerns Rattus norvegicus. Nature of the data set: Compound was evaluated for anticonvulsant activity by maximal electroshock assay(MES) in rat after ip administration; 0.6-6.6. The format is functional.
For data set [27], the system named is Mus musculus. Briefly: Dose of compound causing a neurological deficit in 50% of mice after ip administration; 66-92. The data set is classed as functional. The essentials: as §2
For data set [28], the system named is Mus musculus. Briefly: Compound was evaluated for anticonvulsant activity by maximal electroshock assay(MES) in mice after po administration; 37-60. The format is functional. In short, it runs like this:
as §7

Data set [29] deals with Rattus norvegicus. Nature of the data set: Compound was evaluated for anticonvulsant activity by maximal electroshock assay(MES) in rat after po administration; 13-39. The data set is classed as functional. In short, it runs like this: as §8
Data set [30] deals with Mus musculus. The description is as §4. The format is functional. In short, it runs like this: as §5

By ED50 is commonly meant the midpoint of the dose-response relation. Higher therefore signals a need for a large dose. A word on the LD50: it is the dose expected to kill half of the subjects tested. Read a low LD50 as greater toxicity.

Values joined by “and” are separate entries in the source; they are usually repeats but may differ in a detail not shown here. Equal entries are not always repeated. Some results are limits rather than exact numbers.

Take `COc1c(C(=O)Cn2ccnc2)ccc2ccccc12.Cl`: the ED50 in the data set on Mus musculus [1] came out at 23 mg/kg. In addition, the ND50 in the data set on Mus musculus [2] was 51 mg/kg. Further, the PI with Mus musculus [3] amounted to 2.2.
`Cc1ccccc1OC(Cn1ccnc1)c1ccc2ccccc2c1.Cl` (stereo not drawn) yielded an ND50 in the data set on Mus musculus [4] of 70 mg/kg. For the same compound, it took a dose of 33 mg/kg to reach the 50% effect level in the data set on Mus musculus [5] (ED50). For the same compound, the PI with Mus musculus [3] is given as 2.1.
Take `Cl.O=C(Cn1ccnc1)c1ccc2cc(Br)ccc2c1`: the ED50 in the data set with Mus musculus [6] was determined as 41 mg/kg.
`CCSC(Cn1ccnc1)(SCC)c1ccc2ccccc2c1.Cl` registered an ND50 in the data set on Mus musculus [7] of 78 mg/kg. This compound also registered a PI in the data set with Mus musculus [3] of 2.2. Further, in [8], the LD50 is more than 100 mg/kg.
For `CSC(Cn1ccnc1)(SC)c1ccc2ccccc2c1.Cl`, in that order: 29 mg/kg, 0.9 and more than 100 mg/kg.
In turn, `C[S+]([O-])C(Cn1ccnc1)c1ccc2ccccc2c1.Cl` (stereo not drawn) yielded an ND50 in the data set on Mus musculus [9] of more than 40 mg/kg. Also, the ED50 with Mus musculus [10] is more than 40 mg/kg.
For the compound `Cl.O=C(CCn1ccnc1)c1ccc2ccccc2c1`, the ED50 was 5.9 mg/kg in the data set on Rattus norvegicus [11], 10 mg/kg with Mus musculus [15], 20 mg/kg with Mus musculus [16] and 25 mg/kg in the data set on Rattus norvegicus [17]. Further, the PI is >5 and >4 with Mus musculus [12]; 6 and >10 in the data set on Mus musculus [3]. In addition, the ND50 in the data set with Rattus norvegicus [13] is more than 60 mg/kg; in the data set with Mus musculus [14], more than 100 mg/kg; in the data set with Mus musculus [18], 60 mg/kg; in the data set on Rattus norvegicus [19], more than 100 mg/kg.
For the compound `Cc1cc2cccc(C(=O)Cn3ccnc3)c2cc1C.Cl`, in the data set on Mus musculus [7], the ND50 is more than 300 mg/kg. The compound also came in with a PI in the data set on Mus musculus [3] of more than 3.8. In the data set with Mus musculus [20], this compound displayed an ED50 of 80 mg/kg.
For `Cl.c1ccc2cc(C3(CCn4ccnc4)SCCS3)ccc2c1`, in that order: 33 mg/kg, 2.2 and 15 mg/kg.
Regarding `Cl.c1ccc2cc(CCn3ccnc3)ccc2c1`, the PI is listed as more than 2.1 with Mus musculus [12] and 1.4 in the data set on Mus musculus [3]. The values for the ND50 in the data set on Mus musculus [7], in the data set on Mus musculus [22] and with Rattus norvegicus [24] were 31 mg/kg, more than 100 mg/kg and more than 100 mg/kg, respectively. Besides, the ED50 in the data set on Mus musculus [21] was 47 mg/kg; in the data set with Rattus norvegicus [23], 54 mg/kg; with Mus musculus [20] it was 22 mg/kg. The LD50 in data set [8] was more than 100 mg/kg.
`OC(Cn1ccnc1)c1ccc2ccccc2c1` (stereo not drawn) displayed an LD50 in data set [8] of more than 300 mg/kg.
For the compound `Cl.O=C(Cn1ccnc1)c1ccc2ccccc2c1` [NAFIMIDONE HYDROCHLORIDE], the ED50 in the data set with Mus musculus [25] was determined as 15 mg/kg; in the data set on Rattus norvegicus [26] it was 1.7 mg/kg; in the data set with Mus musculus [28] it was 48 mg/kg; in the data set with Rattus norvegicus [29] it was 26 mg/kg. Also, the PI with Mus musculus [12] is recorded as more than 4.2. Besides, the ND50 with Mus musculus [27] is 83 mg/kg; in the data set on Rattus norvegicus [13], more than 100 mg/kg; in the data set on Mus musculus [22] it was more than 200 mg/kg; with Rattus norvegicus [19] it was more than 100 mg/kg. The LD50 with Mus musculus [30] was more than 100 mg/kg.
Consider `CCC1(c2ccccc2)C(=O)NC(=O)NC1=O` [PHENOBARBITAL], for which the PI in the data set on Mus musculus [12] is 1.9; in the data set on Mus musculus [3] it was 2. The ND50 is 30 mg/kg with Mus musculus [7] and 36 mg/kg in the data set with Mus musculus [22]. For the same compound, the ED50 with Mus musculus [21] was determined as 19 mg/kg; in the data set with Mus musculus [20], 15 mg/kg. Also, the LD50 in data set [8] is more than 100 mg/kg.
